Reference: ChEMBL document CHEMBL4261576, “Conformationally restricted benzothienoazepine respiratory syncytial virus inhibitors: their synthesis, structural analysis and biological activities” (Medchemcomm, 2018)
“And” between values parts separate entries of the source, which are not always exact repeats. Identical values can stand only once. Values belong to the compound of their own block, whether it stands above or below them.

Tests used:
[1] = tested on: Respiratory syncytial virus; assay: Antiviral activity against RSV A2 infected in human HEp2 cells assessed as protection against virus-induced cytopathic effect after 5 days by resazurin assay; assay type: functional, organism-based; settings: A2, HEp-2, 120 h
Outline: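 HEp2 cells seeded at 10^3/well in 5% FBS-DMEM with 2 mM L-glutamine and 1 mM sodium pyruvate one day before infection. RSV A2 added in serum-free DMEM at final MOI 1, with compound added at the same time (final DMSO 0.5%). Incubated 5 days at 37°C/5% CO2. Resazurin then added for 6 h; fluorescence read at 545/590 nm. Percent inhibition per well; IC50 taken from the concentration-response curve.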

[2] = tested on: Respiratory syncytial virus; assay: Antiviral activity against RSV B Washington infected in human HEp2 cells assessed as protection against virus-induced cytopathic effect after 6 days by resazurin assay; assay type: functional, organism-based; settings: HEp-2, 144 h
Outline: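 HEp2 cells seeded at 10^3/well in 5% FBS-DMEM with glutamine and pyruvate one day before infection. RSV B Washington added in serum-free DMEM at final MOI 0.2, with compound added at the same time (0.5% DMSO final). Incubated 6 days at 37°C/5% CO2. Resazurin added for 6 h; fluorescence read at 545 nm ex / 590 nm em. IC50 taken from the concentration-response curve.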

[3] = tested on: Respiratory syncytial virus; assay: Antiviral activity against RSV A2 infected in human HEp2 cells assessed as protection against virus-induced cytopathic effect at 0.014 uM after 5 days by resazurin assay relative to control; assay type: functional
Vasopressin V1a receptor = Vasopressin V1a receptor (Homo sapiens, UniProt P37288); assay: Displacement of [3H] (Arg8)-vasopressin from human vasopressin V1a receptor expressed in CHO cell membranes after 60 mins
Vasopressin V1a receptor, sequence (P37288 whole entry): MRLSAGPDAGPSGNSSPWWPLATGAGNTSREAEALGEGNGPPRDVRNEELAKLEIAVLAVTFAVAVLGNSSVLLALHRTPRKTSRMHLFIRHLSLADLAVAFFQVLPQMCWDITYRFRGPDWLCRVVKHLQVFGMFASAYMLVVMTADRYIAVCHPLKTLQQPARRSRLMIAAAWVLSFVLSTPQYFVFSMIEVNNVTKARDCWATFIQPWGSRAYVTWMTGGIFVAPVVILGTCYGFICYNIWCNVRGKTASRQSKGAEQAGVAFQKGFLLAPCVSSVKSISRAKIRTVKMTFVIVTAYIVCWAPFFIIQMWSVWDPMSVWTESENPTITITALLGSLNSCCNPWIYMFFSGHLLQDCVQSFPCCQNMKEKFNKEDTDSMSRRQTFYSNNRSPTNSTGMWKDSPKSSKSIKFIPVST

Vasopressin V2 receptor = Vasopressin V2 receptor (Homo sapiens, UniProt P30518); assay: Displacement of [3H] (Arg8)-vasopressin from human vasopressin V2 receptor expressed in CHO cell membranes after 60 mins
Vasopressin V2 receptor, sequence (P30518 whole entry): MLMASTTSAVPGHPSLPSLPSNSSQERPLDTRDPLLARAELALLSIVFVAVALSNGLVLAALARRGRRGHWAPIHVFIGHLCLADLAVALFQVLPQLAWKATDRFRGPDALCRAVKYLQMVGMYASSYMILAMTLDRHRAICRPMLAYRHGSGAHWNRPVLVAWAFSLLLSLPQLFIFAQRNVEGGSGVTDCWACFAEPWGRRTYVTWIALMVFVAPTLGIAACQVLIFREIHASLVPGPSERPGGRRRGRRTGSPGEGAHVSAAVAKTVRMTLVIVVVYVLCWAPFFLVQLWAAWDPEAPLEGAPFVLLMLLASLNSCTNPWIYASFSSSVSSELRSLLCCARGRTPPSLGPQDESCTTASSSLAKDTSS

Structure (SMILES): Cc1cnc(N2CC3(CCOCC3)C2)c(C(=O)Nc2ccc(C(=O)N3C[C@@H](C)c4cc(C(=O)Nc5c(C)cccc5F)sc4-c4ccccc43)cc2)c1
IC50 [1]: > 14 nM
IC50 [2]: > 1370 nM
Activity [3]: 40%

Ki (Vasopressin V1a receptor): 70 nM and 620 nM
Ki (Vasopressin V2 receptor): 640 nM and 4700 nM
Structure (SMILES): Cc1ccccc1C(=O)Nc1ccc(C(=O)N2CCC(=O)N(C)c3cccc(C)c32)cc1

Structure (SMILES): Cc1cnc(N2CC3(CCOCC3)C2)c(C(=O)Nc2ccc(C(=O)N3C[C@H](C)c4cc(C(=O)Nc5c(C)cccc5F)sc4-c4ccccc43)cc2)c1
IC50 [1]: 0.51 nM
IC50 [2]: 15 nM

Structure (SMILES): Cc1cnc(N2CC3(CCOCC3)C2)c(C(=O)Nc2ccc(C(=O)N3c4ccccc4-c4sc(C(=O)Nc5c(F)cccc5F)cc4C[C@@H]3C)cc2)c1
IC50 [1]: > 14 nM
IC50 [2]: > 1360 nM

Structure (SMILES): Cc1cnc(N2CC3(CCOCC3)C2)c(C(=O)Nc2ccc(C(=O)N3c4ccccc4-c4sc(C(=O)Nc5c(F)cccc5F)cc4C[C@H]3C)cc2)c1
IC50 [1]: 0.18 nM
IC50 [2]: 9.2 nM

Structure (SMILES): Cc1cnc(N2CC3(CCOCC3)C2)c(C(=O)Nc2ccc(C(=O)N3CC(C)c4cc(C(=O)Nc5c(C)cccc5F)sc4-c4ccccc43)cc2)c1 (racemic)
IC50 [1]: 1.1 nM
IC50 [2]: 17 nM

Structure (SMILES): Cc1cnc(N2CC3(CCOCC3)C2)c(C(=O)Nc2ccc(C(=O)N3c4ccccc4-c4sc(C(=O)Nc5c(F)cccc5F)cc4CC3C)cc2)c1 (racemic)
IC50 [1]: 0.45 nM
IC50 [2]: 13 nM

Structure (SMILES): Cc1cnc(N2CC3(CCOCC3)C2)c(C(=O)Nc2ccc(C(=O)N3CCc4cc(C(=O)Nc5c(C)cccc5F)sc4-c4ccccc43)cc2)c1 [PC-786]
IC50 [1]: 0.32 nM
IC50 [2]: 7.2 nM
